“And” between values parts separate entries of the source, which are not always exact repeats. Equal entries are not always repeated.
How the values were obtained:
[1] = test system: FGFR1 amplified and FGFR2 amplified or mutated cancer cell lines; test: cell viability assay; type: cell-based, human
Method in brief: (§1)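 Cell lines were grown in RPMI with 1% glutamine and 10% FBS. Cells were exposed to test compound (0.01–50 μM; 10 mM DMSO stock) 48 h after seeding. MTS was added 72 h after treatment and read at 490 nm after 2 h incubation. IC50 was calculated by software and reported as arithmetic mean + SEM.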

[2] = test system: tumor type cell lines with wt FGFR1 and wt FGFR2; test: cell viability assay; type: cell-based; conditions: Homo sapiens, 72 h
Method in brief: as §1

[3] = test system: DMS114 cells; test: cell viability assay; type: cell-based; conditions: Homo sapiens, DMS-114
Method in brief: as §1

[4] = test system: H1299 cells; test: cell viability assay; type: cell-based; conditions: Homo sapiens, NCI-H1299
Method in brief: as §1

[5] = test system: DMS114 cells; test: cell cycle perturbation, flow cytometry of DNA content, DMS114; type: cell-based, human; conditions: DMS114, 1 μM (IC50); starting at 24 hours and persisting up to 48 hours
[6] = test system: H1299 cells; test: cell cycle perturbation, flow cytometry of DNA content, H1299; type: cell-based, human; conditions: H1299, 10 μM (IC50); 4, 24, 48 and 72 hours
[7] = test system: DMS114 cells; test: TUNEL apoptosis assay, DMS114; type: cell-based, human; conditions: DMS114, 1 μM (IC50); 4, 24, 48 and 72 hours
[8] = test system: H1299 cells; test: TUNEL apoptosis assay, H1299; type: cell-based, human; conditions: H1299, 10 μM (IC50); 4, 24, 48 and 72 hours
[9] = test system: H1299 (NSCLC) FGFR1 wt xenograft; test: H1299 xenograft tumor growth; type: in vivo, mice; conditions: for Best T/C%: day 38 after implant
Method in brief: (§2)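 Female NCr-nu/nu mice (6 weeks old, specific pathogen free) received subcutaneous flank tumor fragments. Tumors were measured by caliper twice weekly, with volume = (length × width²)/2. Best %T/C = (median treated volume / median control volume) × 100.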

[10] = test system: H1581 (NSCLC) FGFR1 amplified xenograft; test: H1581 xenograft tumor growth; type: in vivo, mice; conditions: for Best T/C%: day 27 after implant
Method in brief: as §2

[11] = test system: DMS114 (SCLC) FGFR1 amplified xenograft; test: DMS114 xenograft tumor growth; type: in vivo, mice
Method in brief: as §2

[12] = test system: MNK45 gastric carcinoma FGFR2 wt xenograft; test: MNK45 xenograft tumor growth; type: in vivo, mice
Method in brief: as §2

[13] = test system: SNU16 gastric carcinoma FGFR2 amplified xenograft; test: SNU16 xenograft tumor growth; type: in vivo, mice; conditions: day 30 after implant
Method in brief: as §2

[14] = test system: HEC1A endometrial carcinoma FGFR2 wt xenograft; test: HEC1A xenograft tumor growth; type: in vivo, mice; conditions: for Best T/C%: HEC1A
Method in brief: as §2

[15] = test system: MFE296 endometrial carcinoma FGFR2 mutated xenograft; test: MFE296 xenograft tumor growth; type: in vivo, mice
Method in brief: as §2

[16] = pharmacokinetics after 12 daily oral doses in lung xenograft bearing mice; type: in vivo; conditions: for tumor/plasma ratio: lung xenografts
[17] = molecular target: VEGFR1-3 tyrosine kinases; conditions: biochemical assays; cited from earlier work
[18] = molecular target: PDGFRα/β tyrosine kinases; conditions: biochemical assays; cited from earlier work
[19] = molecular target: FGFR1-3 tyrosine kinases; conditions: biochemical assays; cited from earlier work
[20] = after 21 days of treatment, just before the daily oral dose of 10 mg, cited from earlier work
[21] = test system: breast cancer patients with FGF-aberrant (FGFR1 and/or FGF3/4/19 gene amplified) tumors; conditions: among 12 breast cancer patients with FGF-aberrant tumors; cited from earlier work
[22] = NCr-nu/nu, mouse, tumor and plasma, po

CNC(=O)c1cccc2cc(Oc3ccnc4cc(OCC5(N)CC5)c(OC)cc34)ccc12 [lucitanib]
IC50 lower in FGFR2 amplified or mutated cell lines than in FGFR2 wt cells ([1]; FGFR2 amplified or mutated cell lines vs FGFR2 wt cells): 10 fold | IC50 ([1]; Homo sapiens, 72 h): 45 to 3160 nM | IC50 [2]: 3000 to 23000 nM | IC50 [3]: 1000 nM | IC50 [4]: 10000 nM | perturbation of the cell cycle [5]: G1 block | perturbation of the cell cycle [6]: late S-G2/M blockade | apoptosis by TUNEL assay [7]: no apoptosis was detected | apoptosis by TUNEL assay [8]: no apoptosis was detected | Best T/C% ([9]; H1299, 2.5 mg/kg orally daily for 30 days): 55 (38) % | Best T/C% ([9]; H1299, 5 mg/kg orally daily for 30 days): 41% and 41 (38) % | Best T/C% ([9]; H1299, 10 mg/kg orally daily for 30 days): 28 (38) % | Best T/C% ([9]; H1299, 20 mg/kg orally daily for 30 days): 24 (38) % | tumor regressions ([9]; H1299 lung xenograft, any dose schedule, best effect tumor stabilization): No tumor regressions | Best T/C% ([10]; H1581, 2.5 mg/kg orally daily for 30 days): 46 (27) % | Best T/C% ([10]; H1581, 5 mg/kg orally daily for 30 days): 24% and 24 (27) % | Best T/C% ([10]; H1581, 10 mg/kg orally daily for 30 days): 21 (27) % | Best T/C% ([10]; H1581, 20 mg/kg orally daily for 30 days): 16 (27) % | tumor regressions ([10]; H1581 lung xenograft, any dose schedule, best effect tumor stabilization): No tumor regressions | Best T/C% ([11]; DMS114, 2.5 mg/kg orally daily for 30 days, day 44 after implant): 45 (44) % | Best T/C% ([11]; DMS114, 5 mg/kg orally daily for 30 days, day 46 after implant): 20% and 20 (46) % | Best T/C% ([11]; DMS114, 10 mg/kg orally daily for 30 days, day 44 after implant): 16 (44) % | Best T/C% ([11]; DMS114, 20 mg/kg orally daily for 30 days, day 44 after implant): 12 (44) % | tumor regressions ([11]; DMS114 lung xenograft, any dose schedule, best effect tumor stabilization): No tumor regressions | Best T/C% ([12]; MNK45, 2.5 mg/kg orally daily for 30 days, day 28 after implant): 22 (28) % | Best T/C% ([12]; MNK45, 5 mg/kg orally daily for 30 days, day 28 after implant): 12 (28) % | Best T/C% ([12]; MNK45, 10 mg/kg orally daily for 30 days, day 32 after implant): 10 (32) % | Best T/C% ([12]; MNK45, 20 mg/kg orally daily for 30 days, day 32 after implant): 7 (32) % | tumor regressions ([12]; MNK45 wt FGFR2, 20 mg/kg (data not shown)): 3 out of 10 mice | Best T/C% ([13]; SNU16, 2.5 mg/kg orally daily for 30 days): 40 (30) % | Best T/C% ([13]; SNU16, 5 mg/kg orally daily for 30 days): 32 (30) % | Best T/C% ([13]; SNU16, 10 mg/kg orally daily for 30 days): 16 (30) % | Best T/C% ([13]; SNU16, 20 mg/kg orally daily for 30 days): 14 (30) % | tumor regressions ([14]; HEC1A wt FGFR2, 20 mg/kg (data not shown)): 2 out of 10 mice | Best T/C% ([14]; 2.5 mg/kg orally daily for 30 days, day 45 after implant): 29 (45) % | Best T/C% ([14]; 5 mg/kg orally daily for 30 days, day 47 after implant): 17 (47) % | Best T/C% ([14]; 10 mg/kg orally daily for 30 days, day 45 after implant): 12 (45) % | Best T/C% ([14]; 20 mg/kg orally daily for 30 days, day 49 after implant): 10 (49) % | Best T/C% ([15]; MFE296, 2.5 mg/kg orally daily for 30 days, day 28 after implant): 36 (28) % | Best T/C% ([15]; MFE296, 5 mg/kg orally daily for 30 days, day 25 after implant): 34 (25) % | Best T/C% ([15]; MFE296, 10 mg/kg orally daily for 30 days, day 30 after implant): 22 (30) % | Best T/C% ([15]; MFE296, 20 mg/kg orally daily for 30 days, day 25 after implant): 17 (25) % | tumor/plasma ratio ([16]; 4 hours after the last of 12 daily oral doses): 2.5 | tumor/plasma ratio ([16]; 24 hours after the last of 12 daily oral doses): 24.8 | tumor drug concentration at 4 hours relative to in vitro IC50 ([16]; FGFR1 amplified H1581 and DMS114 tumors, higher than IC50 values): 3 to 26 fold | Kp at 4 h [16, 22]: 2.5 ± 0.7 | Kp at 24 h [16, 22]: 24.8 ± 7.4 | Kd [17]: < 100 nM | Kd [18]: < 100 nM | Kd [19]: < 100 nM | tumor drug concentration relative to concomitant plasma drug concentration [20]: 25 fold | tumor drug concentration ([20]; breast cancer biopsy from a person): 11 µM | confirmed objective RECIST responses [21]: 4 | unconfirmed objective RECIST responses [21]: 2
